What all share (format): functional, cell-based
The test system of assay [1] is HT-22. Kind of assay: Neuroprotective activity against H2O2-induced oxidative stress-mediated cell death in mouse HT22 cells assessed as compound level causing increase cell survival at 1 to 100 uM by MTT assay. For orientation: Tetrazolium dyes change colour on reduction, which living cells bring about.
Assay [2] has as its system HT-22. The experiment in a line: Neuroprotective activity against oxygen glucose deprivation-induced cell death in mouse HT22 cells assessed as increase cell survival at 100 uM by MTT assay. The method, boiled down:
(§1)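 Mouse hippocampal HT-22 cells were split into blank control, OGD model and treated groups. Treated cells were exposed to oxygen glucose deprivation with test compound at 5 concentrations. The reference compound was dosed at 10 times the test-compound level. Viability was read by MTT and compared against the control and model groups. Each assay was run in triplicate.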

Assay [3] has as its system HT-22. The experiment in a line: Neuroprotective activity against oxygen glucose deprivation-induced cell death in mouse HT22 cells assessed as increase cell survival at 6.25 to 100 uM by MTT assay. The method in brief: as §1

Calls of active or inactive are those of the source. No cut-off for these calls is given here.

This note sets out measurements from ChEMBL document CHEMBL4184226, “Design and synthesis of novel senkyunolide analogues as neuroprotective agents” (2018).

As for `CCC/C=C1/Oc2ccc(OC(=O)CCC(=O)OCCCOc3no[n+]([O-])c3S(=O)(=O)c3ccccc3)cc2C1=O`, the outcome in assay [1] and in assay [2] was Active. The Activity entry in assay [3] was “Dose-dependent effect”.

Take `CCC/C=C1/C(=O)Oc2ccc(OC)cc21`: the Activity entry in assay [3] is “Dose-dependent effect”.

Turning to `CCC/C=C1/Oc2c(ccc(OC)c2OC)C1=O`, in assay [3], the Activity result was “Dose-dependent effect”.

Take `CCC/C=C1/Oc2ccc(OC(=O)CCC(=O)OCCCCOc3no[n+]([O-])c3S(=O)(=O)c3ccccc3)cc2C1=O`: the result in assay [1] was Active. The Activity entry in assay [3] was “Dose-dependent effect”.

With `CCC/C=C1/C(=O)Oc2ccccc21`, the Activity result in assay [3] was “Dose-dependent effect”.

Regarding `CCC/C=C1/Oc2cc(OC)ccc2C1=O`, in assay [1], the result was Active. Further, the Activity result in assay [3] was “Dose-dependent effect”.

Turning to `CCC/C=C1/C(=O)Oc2cc(OC)ccc21`, the Activity entry in assay [3] is “Dose-dependent effect”.

For the molecule `CCC/C=C1/Oc2ccc(OC(=O)CCC(=O)OC(C)CCOc3no[n+]([O-])c3S(=O)(=O)c3ccccc3)cc2C1=O` (stereo unspecified), in assay [3], the Activity entry was “Dose-dependent effect”.

With `CCC/C=C1/Oc2ccccc2C1=O`, the Activity entry in assay [3] was “Dose-dependent effect”.

Regarding `CCC/C=C1/Oc2ccc(OC(=O)CCC(=O)OC/C=C/COc3no[n+]([O-])c3S(=O)(=O)c3ccccc3)cc2C1=O`, in assay [3], the Activity result was “Dose-dependent effect”.

Take `CCCCC1Oc2c(ccc(OC)c2OC)C1=O` (stereo unspecified): in assay [3], the Activity result was “Dose-dependent effect”.

As to `CCCCC1Oc2cc(OC)ccc2C1=O` (stereo unspecified), the Activity result in assay [3] was “Dose-dependent effect”.
